Measurements published in ChEMBL document CHEMBL1125245, “Quinolone antibacterials: preparation and activity of bridged bicyclic analogues of the C7-piperazine” (J Med Chem, 1991).

Assays:
[1] = target: DNA gyrase (Escherichia coli, UniProt P0AES4+P0AES6); experiment: Compound evaluated in vitro for the ability to inhibit gyrase.; format: protein-complex assay; conditions: read-out: I50 (converted)
Method in brief: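 DNA gyrase isolated from Escherichia coli H560 cells; inhibition given as I50.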

[2] = Compound evaluated in vitro against five gram-positive bacterial strains and geometric means of the minimum inhibitory concentrations (MIC) reported.; format: functional; set-up: unit not given here
Method in brief: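 Geometric mean MIC across five Gram-positive strains, taken as antilog of the averaged log MIC values.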

[3] = Compound evaluated in vitro against five gram-negative bacterial strains and geometric means of the minimum inhibitory concentrations (MIC) reported.; format: functional; set-up: unit not given here
Method in brief: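 Geometric mean MIC across five Gram-negative strains (E. coli H560, E. coli Vogel, Enterobacter cloacae MA 2646, Klebsiella pneumoniae MGH-2, Proteus rettgeri M1771). Mean taken as antilog of the averaged log MIC values.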

[4] = tested on: Streptococcus pneumoniae; experiment: In vivo protection against gram-positive Streptococcus pneumonia (SV-1) in mouse after oral administration.; format: functional; conditions: read-out: PD50
[5] = tested on: Streptococcus pneumoniae; experiment: In vivo protection against gram-positive Streptococcus pneumonia (SV-1) in mouse after subcutaneous administration; format: functional; conditions: sc, read-out: PD50
[6] = tested on: Escherichia coli; experiment: In vivo protection against gram-negative Escherichia coli vogel in mouse after oral administration.; conditions: read-out: PD50
[7] = tested on: Escherichia coli; experiment: In vivo protection against gram-negative Escherichia coli vogel in mouse after subcutaneous administration; conditions: sc, read-out: PD50

| Structure (SMILES) | IC50 [1] [µM] | MIC [2] | MIC [3] | ED50 [4] [mg/kg] | ED50 [5] [mg/kg] | ED50 [6] [mg/kg] | ED50 [7] [mg/kg] |
| --- | --- | --- | --- | --- | --- | --- | --- |
| O=C(O)c1cn(C2CC2)c2cc(N3CC4CCCC3CN4)c(F)cc2c1=O (stereo not given) | 4.85 | 0.06 | 0.08 | > 100 | 6.6 | 5.7 | 1.6 |
| Nc1c(F)c(N2CC3CCCC2CN3)c(F)c2c1c(=O)c(C(=O)O)cn2C1CC1 (stereo not given) | 2.23 | 0.03 | 0.04 | 35 | 6.3 | 4.8 | 0.7 |
| O=C(O)c1cn(C2CC2)c2cc(N3C[C@H]4CC3CN4)c(F)cc2c1=O | 8.15 | 0.79 | 0.1 | > 100 | 51 | 5.5 | 0.6 |
| O=C(O)c1cn(C2CC2)c2cc(N3CC4CCC3CN4)c(F)cc2c1=O (stereo not given) | 4.2 | 0.1 | 0.08 | > 100 | 24 | 5.5 | 0.7 |
| O=C(O)c1cn(C2CC2)c2nc(N3CC4CCC3CN4)c(F)cc2c1=O (stereo not given) | 17.6 | 0.11 | 0.13 | > 100 | 15.1 | 1.7 | 0.7 |
| O=C(O)c1cn(C2CC2)c2c(F)c(N3CC4CCCC3CN4)c(F)cc2c1=O (stereo not given) | 7.45 | 0.15 | 0.15 | 48.5 | 11.9 | 2.9 | 1.1 |
| N[C@H]1C[C@H]2CC[C@@H](C1)N2c1c(F)cc2c(=O)c(C(=O)O)cn(C3CC3)c2c1F | 9.76 | 0.03 | 0.05 | 8.5 | 3.1 | 1.8 | 0.75 |
| O=C(O)c1cn(C2CC2)c2c(F)c(N3CCN4CCC3C4)c(F)cc2c1=O (stereo not given) | 7.73 | 0.15 | 0.04 | 32 | 11 | 0.5 | 0.2 |
| Cl.O=C(O)c1cn(C2CC2)c2nc(N3CC4CCCC3CN4)c(F)cc2c1=O (stereo not given) | 7.34 | 0.09 | 0.08 | 25 | 18 | 2.3 | 0.8 |
| CN1CC2C[C@@H]1CN2c1nc2c(cc1F)c(=O)c(C(=O)O)cn2C1CC1.Cl | 9.62 | 0.35 | 0.08 | 23 | 25 | 0.5 | 0.3 |
